Source: ChEMBL document CHEMBL1144851, “Opioids and efflux transporters. Part 2: P-glycoprotein substrate activity of 3- and 6-substituted morphine analogs” (J Med Chem, 2008)

Legend:
[1] = molecular target: Mu-type opioid receptor (Homo sapiens, UniProt P35372); test: Displacement of [3H]diprenorphine from recombinant mu opioid receptor expressed in C6 cells; type: cell-based
[2] = molecular target: Delta-type opioid receptor (Homo sapiens, UniProt P41143); test: Displacement of [3H]diprenorphine from recombinant delta opioid receptor expressed in C6 cells; type: cell-based
Chain of Delta-type opioid receptor (P41143 whole entry): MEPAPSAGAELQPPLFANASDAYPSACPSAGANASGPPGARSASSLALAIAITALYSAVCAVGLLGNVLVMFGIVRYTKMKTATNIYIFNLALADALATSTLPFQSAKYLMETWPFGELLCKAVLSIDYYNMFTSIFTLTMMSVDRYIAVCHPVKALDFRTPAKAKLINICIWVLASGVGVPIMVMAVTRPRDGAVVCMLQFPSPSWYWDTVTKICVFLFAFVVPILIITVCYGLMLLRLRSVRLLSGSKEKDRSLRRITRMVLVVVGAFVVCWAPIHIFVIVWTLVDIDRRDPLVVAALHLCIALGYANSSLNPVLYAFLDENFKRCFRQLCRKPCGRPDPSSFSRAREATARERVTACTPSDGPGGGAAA
In short: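 Competitive binding against [3H]diprenorphine in membranes of C6 rat glioma cells expressing recombinant δ opioid receptor; Ki from three experiments run in duplicate, mean ± SEM.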

[3] = molecular target: Kappa-type opioid receptor (Homo sapiens, UniProt P41145); test: Displacement of [3H]diprenorphine from recombinant kappa opioid receptor expressed in CHO cells; type: cell-based
Chain of Kappa-type opioid receptor (P41145 whole entry): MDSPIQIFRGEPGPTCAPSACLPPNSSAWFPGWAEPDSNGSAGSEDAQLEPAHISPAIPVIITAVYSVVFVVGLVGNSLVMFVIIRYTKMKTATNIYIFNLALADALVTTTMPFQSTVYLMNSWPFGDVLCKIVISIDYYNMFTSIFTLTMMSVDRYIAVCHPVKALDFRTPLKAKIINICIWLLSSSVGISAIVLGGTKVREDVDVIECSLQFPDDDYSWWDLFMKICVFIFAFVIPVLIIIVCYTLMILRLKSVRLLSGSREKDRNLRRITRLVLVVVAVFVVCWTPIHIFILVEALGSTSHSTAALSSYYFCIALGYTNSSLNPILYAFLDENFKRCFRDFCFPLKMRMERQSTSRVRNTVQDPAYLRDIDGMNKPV

[4] = Selectivity for recombinant mu opioid receptor over recombinant delta opioid receptor
In short: (§1)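 Ratios of Ki values from [3H]diprenorphine displacement in membranes of C6 rat glioma cells expressing µ or δ receptors and CHO cells expressing κ receptor; three experiments in duplicate.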

[5] = Selectivity for recombinant mu opioid receptor over recombinant kappa opioid receptor; in short: as §1
[6] = molecular target: ATP-dependent translocase ABCB1 (Homo sapiens, UniProt P08183); test: Effect on human recombinant Pgp-mediated ATP consumption assessed as inhibition of ATPase activity at 200 uM by Pgp-Glo assay
Chain of ATP-dependent translocase ABCB1 (P08183 whole entry): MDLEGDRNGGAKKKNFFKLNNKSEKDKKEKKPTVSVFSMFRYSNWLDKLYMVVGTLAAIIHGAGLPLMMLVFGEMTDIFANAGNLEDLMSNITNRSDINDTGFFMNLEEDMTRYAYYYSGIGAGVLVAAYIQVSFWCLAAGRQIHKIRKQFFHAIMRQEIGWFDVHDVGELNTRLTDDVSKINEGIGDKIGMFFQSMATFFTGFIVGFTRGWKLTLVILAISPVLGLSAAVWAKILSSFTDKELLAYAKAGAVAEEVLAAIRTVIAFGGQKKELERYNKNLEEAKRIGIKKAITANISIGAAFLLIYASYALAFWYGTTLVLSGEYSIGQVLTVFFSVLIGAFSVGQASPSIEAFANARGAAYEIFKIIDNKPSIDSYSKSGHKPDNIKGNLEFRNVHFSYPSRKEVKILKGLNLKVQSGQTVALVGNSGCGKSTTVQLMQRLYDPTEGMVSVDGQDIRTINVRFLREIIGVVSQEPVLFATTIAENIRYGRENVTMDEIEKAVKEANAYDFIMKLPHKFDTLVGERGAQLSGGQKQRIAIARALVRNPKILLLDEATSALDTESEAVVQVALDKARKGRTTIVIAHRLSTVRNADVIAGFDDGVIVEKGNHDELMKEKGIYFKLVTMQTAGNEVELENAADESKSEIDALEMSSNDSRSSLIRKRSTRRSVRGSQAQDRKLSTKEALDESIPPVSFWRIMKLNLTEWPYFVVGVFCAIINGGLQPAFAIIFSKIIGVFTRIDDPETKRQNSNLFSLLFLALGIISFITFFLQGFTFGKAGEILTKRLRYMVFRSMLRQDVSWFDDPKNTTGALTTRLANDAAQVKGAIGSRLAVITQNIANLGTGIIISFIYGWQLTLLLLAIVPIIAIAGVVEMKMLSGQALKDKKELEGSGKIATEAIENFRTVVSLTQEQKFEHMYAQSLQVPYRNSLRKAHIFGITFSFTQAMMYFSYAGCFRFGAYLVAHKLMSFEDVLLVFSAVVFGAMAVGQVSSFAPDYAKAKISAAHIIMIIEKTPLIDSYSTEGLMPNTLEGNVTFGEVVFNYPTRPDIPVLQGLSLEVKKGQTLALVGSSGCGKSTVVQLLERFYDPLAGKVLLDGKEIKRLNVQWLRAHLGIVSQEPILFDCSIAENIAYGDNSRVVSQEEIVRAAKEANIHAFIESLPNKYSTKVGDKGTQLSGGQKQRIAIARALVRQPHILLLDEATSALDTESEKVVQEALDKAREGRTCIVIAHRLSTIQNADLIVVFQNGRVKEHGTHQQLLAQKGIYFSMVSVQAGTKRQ
In short: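 Recombinant human P-gp incubated with 200 µM compound in P-gp-Glo buffer, four wells each; started with MgATP (10 mM), quenched after 40 min with firefly luciferase ATP detection reagent, luminescence read 60 min later. Untreated, vanadate (100 µM) and verapamil (200 µM) controls; mean ± SEM, t-test.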

[7] = tested on: Mus musculus; test: Antinociceptive activity in sc dosed mouse by tail flick assay; type: functional
In short: (§2)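 Mice, test compound given subcutaneously; antinociception measured in tail-flick, p-phenylquinone writhing and hot plate assays following CPDD Drug Evaluation Committee protocols. ED50 (mg/kg) with 95% confidence limits.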

[8] = tested on: Mus musculus; test: Antinociceptive activity in sc dosed mouse by p-phenylquinone writhing assay; type: functional; in short: as §2
[9] = tested on: Mus musculus; test: Antinociceptive activity in sc dosed mouse by hot plate assay; type: functional; in short: as §2

Chain of Mu-type opioid receptor (P35372 whole entry): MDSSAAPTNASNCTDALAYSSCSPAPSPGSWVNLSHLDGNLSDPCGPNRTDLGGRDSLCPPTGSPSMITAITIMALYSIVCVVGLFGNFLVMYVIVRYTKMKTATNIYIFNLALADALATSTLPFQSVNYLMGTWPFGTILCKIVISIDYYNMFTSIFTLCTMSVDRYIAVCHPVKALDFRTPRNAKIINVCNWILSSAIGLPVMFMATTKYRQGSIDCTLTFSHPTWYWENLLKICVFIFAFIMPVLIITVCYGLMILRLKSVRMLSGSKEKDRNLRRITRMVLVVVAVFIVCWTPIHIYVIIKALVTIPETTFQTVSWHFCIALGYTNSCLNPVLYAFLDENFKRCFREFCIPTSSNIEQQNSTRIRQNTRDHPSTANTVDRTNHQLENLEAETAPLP

Structure (SMILES)	Ki [1] [µM]	Ki [2] [µM]	Ki [3] [µM]	Ratio Ki [4]	Ratio Ki [5]	Activity [6]	ED50 [7] [mg/kg]	ED50 [8] [mg/kg]	ED50 [9] [mg/kg]
COc1ccc2c3c1O[C@H]1[C@@H](OC)C=C[C@H]4[C@@H](C2)N(C)CC[C@@]341	1.91	4.41	5.43	2	3	–	–	–	–
CO[C@H]1CC[C@H]2[C@H]3Cc4cccc5c4[C@@]2(CCN3C)[C@H]1O5	0.524	8.83	11.6	17	22	–	–	–	–
COc1ccc2c3c1O[C@H]1CC=C[C@H]4[C@@H](C2)N(C)CC[C@]314	0.305	4.52	3.09	15	10	Active	–	–	–
CO[C@H]1C=C[C@H]2[C@H]3Cc4ccc(O)c5c4[C@@]2(CCN3C)[C@H]1O5 [HETEROCODEINE]	–	0.0658	0.0228	–	–	–	–	–	–
CN1CC[C@]23c4c5ccc(O)c4O[C@H]2CC=C[C@H]3[C@H]1C5	0.0021	0.0118	0.0455	4	16	Active	0.2	0.03	0.33
CN1CC[C@]23c4c5cccc4O[C@H]2[C@@H](O)CC[C@H]3[C@H]1C5	0.122	5.25	4.91	43	40	Active	–	–	–
CN1CC[C@]23c4c5cccc4O[C@H]2CCC[C@H]3[C@H]1C5	0.0229	0.241	0.589	11	26	–	–	–	–
